Assays:
Acholeplasma laidlawii = test: Antimicrobial activity against Acholeplasma laidlawii KB174 PG8 assessed as zone of inhibition at 1 ug/disc measured after 24 to 48 hrs by paper disc method; type: functional; conditions: read-out: IZ
Candida albicans = test: Antimicrobial activity against Candida albicans KF1 ATCC 64548 assessed as zone of inhibition at 10 ug/disc measured after 24 to 48 hrs by paper disc method; type: functional; conditions: read-out: IZ
Saccharomyces cerevisiae [1] = test: Antimicrobial activity against Saccharomyces cerevisiae KF237 ATCC 9763 assessed as zone of inhibition at 10 ug/disc measured after 24 to 48 hrs by paper disc method; type: functional; conditions: read-out: IZ
Saccharomyces cerevisiae [2] = test: Antimicrobial activity against Saccharomyces cerevisiae BY4741 assessed as zone of inhibition at 10 ug/disc measured after 24 to 48 hrs by paper disc method; type: functional; conditions: read-out: IZ
Procedure, shortened: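 S. cerevisiae BY4741 spread on YPD agar (1% yeast extract, 2% peptone, 2% glucose, 1.5% agar) at 1% inoculation. Sterile 6 mm filter discs loaded with 10 μL compound solution were placed on the plates. Plates were incubated at 27 °C for 48 h, then inhibition zones were measured.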

Saccharomyces cerevisiae [3] = test: Antimicrobial activity against Saccharomyces cerevisiae BY25929 harboring yrr2/yrs1/pdr1/pdr3 deletion mutant assessed as zone of inhibition at 10 ug/disc measured after 24 to 48 hrs by paper disc method; type: functional; conditions: read-out: IZ
Procedure, shortened: (§1)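 Paper disc diffusion with 6 mm sterile filter discs, each loaded with 10 μL of compound solution and placed on agar plates. Plates incubated at 27 or 37 °C for 24−48 h, then inhibition zones measured.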

Saccharomyces cerevisiae [4] = test: Antimicrobial activity against Saccharomyces cerevisiae harboring 12genedelta0HSR-iERG6 mutant assessed as zone of inhibition at 10 ug/disc measured after 24 to 48 hrs by paper disc method; type: functional; conditions: read-out: IZ; procedure, shortened: as §1
Aspergillus niger = test: Antimicrobial activity against Aspergillus niger KF103 ATCC 6275 assessed as zone of inhibition at 10 ug/disc measured after 24 to 48 hrs by paper disc method; type: functional; conditions: read-out: IZ
Mucor racemosus = test: Antimicrobial activity against Mucor racemosus KF223 assessed as zone of inhibition at 10 ug/disc measured after 24 to 48 hrs by paper disc method; type: functional; conditions: read-out: IZ
Staphylococcus aureus = test: Antimicrobial activity against Staphylococcus aureus KB210 ATCC 6538p assessed as zone of inhibition at 1 ug/disc measured after 24 to 48 hrs by paper disc method; type: functional; conditions: read-out: IZ
Procedure, shortened: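 Nutrient agar (0.5% peptone, 0.5% meat extract, 0.8% agar, pH 7.0) inoculated at 0.2% with S. aureus ATCC 6538p. 6 mm filter discs impregnated with 10 μL compound solution were applied. Plates were incubated at 37 °C for 24 h and inhibition zones were measured.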

Bacillus spizizenii = test: Antimicrobial activity against Bacillus subtilis KB211 ATCC 6633 assessed as zone of inhibition at 1 ug/disc measured after 24 to 48 hrs by paper disc method; type: functional; conditions: ATCC 6633 KB211, read-out: IZ
Procedure, shortened: (§2)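 Bacteria on nutrient agar (0.5% peptone, 0.5% meat extract, 0.8% agar, pH 7.0), 37 °C, 24 h. Inoculum 0.5% for B. subtilis, E. coli, K. pneumoniae, P. vulgaris; 0.2% for K. rhizophila. 6 mm discs carrying 10 μL compound solution. Zone of inhibition measured.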

Kocuria rhizophila = test: Antimicrobial activity against Kocuria rhizophila KB212 ATCC 9341 assessed as zone of inhibition at 1 ug/disc measured after 24 to 48 hrs by paper disc method; type: functional, Kocuria rhizophila DC2201; conditions: read-out: IZ; procedure, shortened: as §2
[5] = tested on: Mycolicibacterium smegmatis; test: Antimicrobial activity against Mycobacterium smegmatis KB42 assessed as zone of inhibition at 1 ug/disc measured after 24 to 48 hrs by paper disc method; type: functional; conditions: read-out: IZ
Escherichia coli = test: Antimicrobial activity against Escherichia coli KB213 NIHJ assessed as zone of inhibition at 1 ug/disc measured after 24 to 48 hrs by paper disc method; type: functional; conditions: read-out: IZ; procedure, shortened: as §2
Klebsiella pneumoniae = test: Antimicrobial activity against Klebsiella pneumoniae KB214 ATCC 10031 assessed as zone of inhibition at 1 ug/disc measured after 24 to 48 hrs by paper disc method; type: functional; conditions: read-out: IZ
Procedure, shortened: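 Paper disc diffusion with 6 mm sterile filter discs, each loaded with 10 μL of compound solution and placed on nutrient agar (0.5% peptone, 0.5% meat extract, 0.8% agar, pH 7.0). Plates seeded with 0.5% inoculum and incubated at 37 °C for 24 h. Inhibition zone diameters measured after incubation.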

Pseudomonas aeruginosa = test: Antimicrobial activity against Pseudomonas aeruginosa KB359 NBRC 12582 assessed as zone of inhibition at 1 ug/disc measured after 24 to 48 hrs by paper disc method; type: functional; conditions: read-out: IZ
Procedure, shortened: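 Pseudomonas aeruginosa NBRC 12582 on nutrient agar (0.5% peptone, 0.5% meat extract, 0.8% agar, pH 7.0), 1.0% inoculation, 37 °C, 24 h. Discs (6 mm) impregnated with 10 μL compound solution placed on plate. Inhibition zones measured.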

Xanthomonas campestris = test: Antimicrobial activity against Xanthomonas campestris pv. oryzae KB88 assessed as zone of inhibition at 1 ug/disc measured after 24 to 48 hrs by paper disc method; type: functional; conditions: read-out: IZ
Procedure, shortened: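 Paper disc diffusion with 6 mm sterile filter discs, each loaded with 10 μL of compound solution and placed on nutrient agar (0.5% peptone, 0.5% meat extract, 0.8% agar, pH 7.0). Plates seeded with 1.0% inoculum and incubated at 27 °C for 24 h. Inhibition zone diameters measured after incubation.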

Proteus vulgaris = test: Antimicrobial activity against Proteus vulgaris KB127 NBRC 3167 assessed as zone of inhibition at 1 ug/disc measured after 24 to 48 hrs by paper disc method; type: functional; conditions: read-out: IZ; procedure, shortened: as §2

## CC[C@H]1OC(=O)[C@H](C)[C@@H](O[C@H]2C[C@@](C)(OC)[C@@H](O)[C@H](C)O2)[C@H](C)[C@@H](O[C@@H]2O[C@H](C)C[C@H](N(C)C)[C@H]2O)[C@](C)(O)C[C@@H](C)C(=O)[C@H](C)[C@@H](O)[C@]1(C)O [ERYTHROMYCIN]
Acholeplasma laidlawii
  zone of inhibition at 1 µg/disc: 28 mm

## C[C@@H]1[C@H](O)[C@@H](C)/C=C/C=C/C=C/C=C/C=C/C=C/C=C/[C@H](O[C@@H]2O[C@H](C)[C@@H](O)[C@H](N)[C@@H]2O)C[C@@H]2O[C@](O)(C[C@@H](O)C[C@@H](O)[C@H](O)CC[C@@H](O)C[C@@H](O)CC(=O)O[C@H]1C)C[C@H](O)[C@H]2C(=O)O [AMPHOTERICIN B]
Candida albicans
  zone of inhibition at 10 µg/disc: 13 mm
Saccharomyces cerevisiae [1]
  zone of inhibition at 10 µg/disc: 14.5 mm
Saccharomyces cerevisiae [2]
  zone of inhibition at 10 µg/disc: 8.2 mm
Saccharomyces cerevisiae [3]
  zone of inhibition at 10 µg/disc: 11.7 mm
Saccharomyces cerevisiae [4]
  zone of inhibition at 10 µg/disc: 9.8 mm
Aspergillus niger
  zone of inhibition at 10 µg/disc: 16.1 mm
Mucor racemosus
  zone of inhibition at 10 µg/disc: 15.1 mm

## C[C@@H](O)[C@H]1C(=O)N2C(C(=O)O)=C(S[C@@H]3CN[C@H](C(=O)N(C)C)C3)[C@H](C)[C@H]12
Staphylococcus aureus
  zone of inhibition at 1 µg/disc: 35.2 mm
Bacillus spizizenii
  zone of inhibition at 1 µg/disc: 24.1 mm
Kocuria rhizophila
  zone of inhibition at 1 µg/disc: 38 mm
[5]
  zone of inhibition at 1 µg/disc: 9.5 mm
Escherichia coli
  zone of inhibition at 1 µg/disc: 31 mm
Klebsiella pneumoniae
  zone of inhibition at 1 µg/disc: 27 mm
Pseudomonas aeruginosa
  zone of inhibition at 1 µg/disc: 47.3 mm
Xanthomonas campestris
  zone of inhibition at 1 µg/disc: 31.6 mm
Proteus vulgaris
  zone of inhibition at 1 µg/disc: 37.8 mm

Reference: ChEMBL document CHEMBL4145644 (J Nat Prod, 2018)
